Here are results for 2 compounds from ChEMBL document CHEMBL5678814, “Novel Mps1 Kinase Inhibitors with Potent Antitumor Activity” (Mol Cancer Ther, 2016).

The nature of data set [1]: Tmax in male Wistar rat plasma at 0.5 mg/kg, po measured after 24 hrs by LC/-MS/MS analysis. It is filed as ADME, organism-based. A digest of the protocol: (§1)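 Male Wistar rats given 0.5 mg/kg orally. Plasma collected from 8 min to 24 h, precipitated with ice-cold acetonitrile (1:5), and analysed by LC/MS-MS. Cmax and Tmax read directly from concentration–time profiles.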

Data set [2] in a line: Volume of distribution at steady state in male Wistar rat plasma at 0.5 mg/kg, iv measured after 24 hrs by LC/-MS/MS analysis. The following applies: read-out: Vdss. It counts as ADME, organism-based.
A short description of data set [3]: Oral bioavailability in male Wistar rat plasma at 0.5 mg/kg measured after 24 hrs by LC/-MS/MS analysis. It counts as ADME, organism-based.
Data set [4] is described as follows: Antitumor activity against human A2780cis cells implanted female athymic NMRI mouse model assessed as reduction in KNL1 at Thr-875 phosphorylation at 2 mg/kg,po administered for 2 days by immunohistochemical staining relative to control. It counts as functional. The arrangement: scale not given: the % may be the effect or the level left. Conditions: time 2 day.

Data set [5] can be described thus: Volume of distribution at steady state in female CD1 mouse plasma at 1 mg/kg, iv measured after 24 hrs by LC/-MS/MS analysis. It is filed as ADME, organism-based. The following applies: read-out: Vdss. In a few lines: (§2)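 Female CD1 mice received a single iv bolus of 1.0 mg/kg in 50% PEG 400, 10% ethanol and 40% water. Plasma was sampled at 2, 5, 15, 30 and 45 min and at 1, 2, 4, 6, 8 and 24 h, precipitated with ice-cold acetonitrile (1:5), and supernatants were quantified by LC/MS-MS. Parameters were estimated from plasma concentration data, with AUC by the log-linear trapezoidal rule.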

The nature of data set [6]: Antitumor activity against human A2780cis cells implanted female athymic NMRI mouse model assessed as reduction in KNL1 at Thr-875 phosphorylation at 4 mg/kg,po administered for 2 days by immunohistochemical staining relative to control. The arrangement: scale not given: the % may be the effect or the level left. It is filed as functional. Conditions: time 2 day.
Data set [7] in a line: Clearance in male Wistar rat blood at 0.5 mg/kg, iv measured after 24 hrs by LC/-MS/MS analysis. It counts as ADME, organism-based.
Data set [8] in a line: Antitumor activity against human A2780cis cells xenografted female athymic NMRI mouse model assessed as T/C ratio at 5 mg/kg, po administered twice daily intermittent for 2 days on/5 days off. It counts as functional. The following applies: time 7 day. Background: Xenograft models place foreign cells or tissue in a host animal.
The nature of data set [9]: Tmax in female NMRI mouse plasma at 1 mg/kg, po measured after 24 hrs by LC/-MS/MS analysis.
The nature of data set [10]: Cmax in male Wistar rat plasma at 0.5 mg/kg, po measured after 24 hrs by LC/-MS/MS analysis. It counts as ADME, organism-based. A digest of the protocol:
as §1

The test system of another data set is Caov-3 cell line. Description: Antiproliferative activity against human Caov-3 cell line assessed as cell growth inhibition incubated for 96 hrs by crystal violet staining. The following applies: Caov-3, 96 h.
Data set [11] is described as follows: Cmax in female NMRI mouse plasma at 1 mg/kg, po measured after 24 hrs by LC/-MS/MS analysis.
The nature of data set [12]: Clearance in female CD1 mouse blood at 1 mg/kg, iv measured after 24 hrs by LC/-MS/MS analysis. It counts as ADME, organism-based. In a few lines:
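Single dose to female mice, i.v. as bolus (1.0 mg/kg) or oral (1 mg/kg), in 50% PEG 400/10% ethanol/40% water. Plasma sampled up to 24 h: 2 min–24 h after i.v., 8 min–24 h after p.o. Samples precipitated with ice-cold acetonitrile (1:5) and analysed by LC/MS-MS. AUC by log-linear trapezoidal rule; Cmax and Tmax read directly from the profiles.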

A further data set has as its system LXF-289 cell line. Kind of data set: Antiproliferative activity against human LXF-289 cell line assessed as cell growth inhibition incubated for 96 hrs by crystal violet staining. The following applies: LXF-289, 96 h.
Another data set concerns NCI-H1299. Kind of data set: Synergistic antitumor activity against human NCI-H1299 cells xenografted female athymic NMRI mouse model assessed as MTD at 3 mg/kg,po administered twice daily intermittent for 2 days on/5 days off in the presence of paclitaxel relative to control. The following applies: time 7 day. It is filed as functional.
Data set [13] can be described thus: Oral bioavailability in female NMRI mouse plasma at 1 mg/kg measured after 24 hrs by LC/-MS/MS analysis.
Data set [14] deals with KATO III stomach cancer cell line. Description: Antiproliferative activity against human KATO III stomach cancer cell line assessed as cell growth inhibition incubated for 96 hrs by MTS assay. It is filed as functional, cell-based. For orientation: Tetrazolium assays rely on reduction of a dye to a coloured formazan, in cell work by metabolically active cells.
The nature of data set [15]: Half life in female CD1 mouse plasma at 1 mg/kg, iv measured after 24 hrs by LC/-MS/MS analysis. It is filed as ADME, organism-based. A digest of the protocol:
as §2

The nature of data set [16]: Synergistic toxicity in human NCI-H1299 cells xenografted female athymic NMRI mouse model assessed as body weight loss at 3 mg/kg,po administered twice daily intermittent for 2 days on/5 days off in the presence of paclitaxel relative to control. It is filed as organism-based. The following applies: in vivo, 168 h, time 7 day. In a few lines: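 NCI-H1299 cells (3×10^6 in 100% Matrigel) implanted s.c. in the inguinal region of athymic mice. Treatment started on day 8 at ~30 mm2. Mps1 inhibitor given p.o. 3 mg/kg twice daily, 2 days on/5 off. Paclitaxel i.v. 20 mg/kg once weekly, given within 1 h of the inhibitor on the same day. Body weight tracked two to three times weekly; >20% loss deemed toxic.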

Data set [17] in a line: Half life in male Wistar rat plasma at 0.5 mg/kg, iv measured after 24 hrs by LC/-MS/MS analysis. It is filed as ADME, organism-based.
Data set [18] is described as follows: Toxicity in human A2780cis cells xenografted female athymic NMRI mouse model assessed as change in body weight at 5 mg/kg, po administered twice daily intermittent for 2 days on/5 days off. It is filed as organism-based. Conditions: in vivo, 168 h, time 7 day. A digest of the protocol: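 A2780cis cells (2×10^6 in 100% Matrigel) implanted s.c. in athymic mice. Treatment started at ~30 mm2. Oral dosing twice daily, 2 days on/5 days off, with PEG 400/ethanol/Solutol vehicle controls. Dose based on individual body weight. Body weight monitored two to three times weekly as toxicity measure; >20% loss deemed toxic.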

In another data set the test system is SUM149PT. Kind of data set: Synergistic antitumor activity against human SUM149 cells xenografted female athymic NMRI mouse model assessed as MTD at 1.5 mg/kg,po administered twice daily intermittent for 2 days on/5 days off measured after 48 days treatment in the presence of paclitaxel relative to control. Conditions: time 48 day.
For data set [19], the system named is A2780cis. Description: Antitumor activity against human A2780cis cells xenografted in female athymic NMRI mouse assessed as induction in atypical mitoses at 24 mg/kg,iv administered once for 1 day and measured after 8 hrs by H&E staining.
In data set [20] the test system is A2780cis. Kind of data set: Antitumor activity against human A2780cis cells implanted female athymic NMRI mouse model assessed as induction in KNL1 at Thr-875 phosphorylation at 24 mg/kg,iv administered once for 1 day by immunohistochemical staining. It counts as functional, organism-based. A digest of the protocol: (§3)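 A2780cis tumors (2×10^6 cells in 100% Matrigel, s.c.) in female NMRI nude mice. Paclitaxel i.v. once at 24 mg/kg on day 1, started at ~52–60 mm2 tumor area. Tumors harvested 36 h after first treatment. Paraffin sections stained with rabbit anti-pThr875 KNL1 or anti-CASC5 (total KNL1), both 1:400. Positive pixels above background scored in three fields per slide.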

For a further data set, the system named is LU387. Description: Antitumor activity against human LU387 cells xenografted female athymic NMRI mouse model assessed as reduction in tumor size at 20 mg/kg,iv administered twice daily intermittent for 1 days on/6 days off. It is filed as functional, organism-based. Conditions: time 7.0 day, in the assay text read “once daily” for “twice daily”. In a few lines: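 LU387 patient-derived tumor fragments (4–5 mm) transplanted s.c. into the flank of nude mice. Treatment started at ~40 mm2. Paclitaxel i.v. at 20 mg/kg once weekly (1 on/6 off). Tumor area (longest diameter × perpendicular) measured by caliper two to three times weekly. T/C computed from end-of-study tumor areas; 8–10 mice/group.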

Data set [21] has as its system A2780cis. Kind of data set: Antitumor activity against human A2780cis cells implanted female athymic NMRI mouse model assessed as change in KNL1 total level at 24 mg/kg,iv administered for 1 day by immunohistochemical staining. It counts as functional, organism-based. In a few lines:
as §3

The subject of data set [22] is A2780cis. Kind of data set: Antitumor activity against human A2780cis cells xenografted in female athymic NMRI mouse assessed as increase in apoptosis at 24 mg/kg,iv administered once for 1 day and measured after 8 hrs by H&E staining.
Data set [23] has as its system A2780cis. Description: Antitumor activity against human A2780cis cells xenografted in female athymic NMRI mouse assessed as increase in necrosis at 24 mg/kg,iv administered once for 1 day and measured after 8 hrs by H&E staining.

Structures are written as SMILES. The source made the active and inactive calls.

Take `COc1ccc(Oc2cc(NCCC(F)(F)F)c3ncc(-c4ccc(C(=O)NC5CC5)c(C)c4)n3n2)c(F)c1F` [BAY-1217389]: the Tmax (in general, the time from dosing to the highest level) was determined as 1.5 h in data set [1] and 7 h in data set [9]. Besides, the Vd in data set [2] was 2.2 L/kg; in data set [5], 2.7 L/kg. The bioavailability – broadly, the share of a dose that reaches the circulation, judged against a reference dose that is usually intravenous – came to 73% in data set [3] and 37% in data set [13]. In addition, the Activity is recorded as 60% in data set [4], 80% in data set [6], over 10% in data set [16] and “Non-Toxic” in data set [18]. Further, the values for the clearance in [7] and in data set [12] were 9 mL/min/kg and 13.7 mL/min/kg, respectively. Also, the T/C in [8] is on record as 0.53. Also, the Cmax (in general, the highest concentration seen after dosing) was found to be 177 ng/mL in [10] and 74 ng/mL in data set [11]. For the same compound, the 50% inhibitory concentration (IC50) (in general, the concentration that gives 50% inhibition) is 36 nM with Caov-3 cell line, 3.3 nM in the data set on LXF-289 cell line and over 300 nM in [14]. Further, the MED came out at 60% with NCI-H1299 and 30% in the data set on SUM149PT. Besides, the half-life (usually the time needed for the level to fall by half in the phase considered) in data set [15] was 4.1 h; in data set [17], 7.8 h.

On to `CC(=O)O[C@H]1C(=O)[C@@]2(C)[C@H]([C@H](OC(=O)c3ccccc3)[C@]3(O)C[C@H](OC(=O)[C@H](O)[C@@H](NC(=O)c4ccccc4)c4ccccc4)C(C)=C1C3(C)C)[C@]1(OC(C)=O)CO[C@@H]1C[C@@H]2O`, for which the result in the data set with A2780cis [19], in the data set with A2780cis [20], with LU387, with A2780cis [21], in the data set on A2780cis [22] and in the data set with A2780cis [23] was Active.
